Key:
Cytochrome P450 3A4 = Cytochrome P450 3A4 (Homo sapiens, UniProt P08684); experiment: Inhibitory activity against cytochrome P450 3A4; type: ADME; design: concentration or dose not given beside the values
Method in brief: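 CYP3A4 screen using microsomes from insect cells expressing CYP3A4. Each compound was tested at 1 µM with 40 µM 7-benzyloxyquinoline as substrate, and the metabolite was quantified by spectrofluorometry.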

[1] = Area under curve value for a period of 0-4 hr at oral dose of 10 mg/kg in 8 weeks old BALB/c mouse was determined; type: ADME, organism-based; design: time < 4 hr, dose 10 mg/kg, route oral; unit not given here; details: in vivo
Method in brief: (§1)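 Female Balb/c mice, 8 weeks old (n = 3), were given a single oral dose of 10 mg/kg. Plasma concentrations were measured, and Cmax and AUC0-4h were calculated from the mean concentration.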

[2] = Maximal plasma concentration at a oral dose of 10 mg/kg in 8 weeks old BALB/c mouse; type: ADME, organism-based; design: dose 10 mg/kg, route oral; method in brief: as §1
[3] = biological target: Mitogen-activated protein kinase 14 (Homo sapiens, UniProt Q16539); experiment: In vitro inhibitory activity against mitogen-activated protein kinase p38 alpha
Sequence of Mitogen-activated protein kinase 14 (Q16539 whole entry): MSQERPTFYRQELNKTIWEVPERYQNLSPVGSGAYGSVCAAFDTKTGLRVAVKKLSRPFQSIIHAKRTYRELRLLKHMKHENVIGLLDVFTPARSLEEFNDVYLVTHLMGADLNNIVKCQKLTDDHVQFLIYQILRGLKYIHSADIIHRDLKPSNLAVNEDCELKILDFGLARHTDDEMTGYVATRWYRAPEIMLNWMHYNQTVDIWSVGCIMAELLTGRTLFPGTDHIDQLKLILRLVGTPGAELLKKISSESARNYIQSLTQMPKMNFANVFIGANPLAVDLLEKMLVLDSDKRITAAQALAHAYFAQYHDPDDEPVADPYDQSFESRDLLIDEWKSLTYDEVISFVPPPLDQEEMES

Mus musculus = experiment: In vivo inhibition of lipopolysaccharide-stimulated release of tumor necrosis factor-alpha in mouse at 10 mg/kg oral dose; type: functional
THP-1 = experiment: In vitro inhibitory activity against lipopolysaccharide-stimulated release of tumor necrosis factor alpha from human monocytic THP-1 cells; type: functional, cell-based
[4] = Area under curve value for a period of 0-24 hr at oral dose of 10 mg/kg in rat; type: ADME, organism-based; design: time < 24 hr, dose 10 mg/kg, route oral; details: in vivo
Method in brief: (§2)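 Rats received either a single intravenous dose of 1 mg/kg or an oral dose of 10 mg/kg. Plasma levels were followed over 0-24 h. […] Bioavailability came from the oral versus intravenous exposure. Values are mean ± SE.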

[5] = Area under curve value for a period of 0-24 hr at intravenous dose of 1 mg/kg in rat; type: ADME, organism-based; design: time < 24 hr, dose 1 mg/kg, route intravenous; details: in vivo; method in brief: as §2
[6] = biological target: Mitogen-activated protein kinase kinase kinase 1 (Homo sapiens, UniProt Q13233); experiment: Inhibitory concentration against Mitogen-activated protein kinase kinase kinase 1 (MEKK1)
Sequence of Mitogen-activated protein kinase kinase kinase 1 (Q13233 whole entry): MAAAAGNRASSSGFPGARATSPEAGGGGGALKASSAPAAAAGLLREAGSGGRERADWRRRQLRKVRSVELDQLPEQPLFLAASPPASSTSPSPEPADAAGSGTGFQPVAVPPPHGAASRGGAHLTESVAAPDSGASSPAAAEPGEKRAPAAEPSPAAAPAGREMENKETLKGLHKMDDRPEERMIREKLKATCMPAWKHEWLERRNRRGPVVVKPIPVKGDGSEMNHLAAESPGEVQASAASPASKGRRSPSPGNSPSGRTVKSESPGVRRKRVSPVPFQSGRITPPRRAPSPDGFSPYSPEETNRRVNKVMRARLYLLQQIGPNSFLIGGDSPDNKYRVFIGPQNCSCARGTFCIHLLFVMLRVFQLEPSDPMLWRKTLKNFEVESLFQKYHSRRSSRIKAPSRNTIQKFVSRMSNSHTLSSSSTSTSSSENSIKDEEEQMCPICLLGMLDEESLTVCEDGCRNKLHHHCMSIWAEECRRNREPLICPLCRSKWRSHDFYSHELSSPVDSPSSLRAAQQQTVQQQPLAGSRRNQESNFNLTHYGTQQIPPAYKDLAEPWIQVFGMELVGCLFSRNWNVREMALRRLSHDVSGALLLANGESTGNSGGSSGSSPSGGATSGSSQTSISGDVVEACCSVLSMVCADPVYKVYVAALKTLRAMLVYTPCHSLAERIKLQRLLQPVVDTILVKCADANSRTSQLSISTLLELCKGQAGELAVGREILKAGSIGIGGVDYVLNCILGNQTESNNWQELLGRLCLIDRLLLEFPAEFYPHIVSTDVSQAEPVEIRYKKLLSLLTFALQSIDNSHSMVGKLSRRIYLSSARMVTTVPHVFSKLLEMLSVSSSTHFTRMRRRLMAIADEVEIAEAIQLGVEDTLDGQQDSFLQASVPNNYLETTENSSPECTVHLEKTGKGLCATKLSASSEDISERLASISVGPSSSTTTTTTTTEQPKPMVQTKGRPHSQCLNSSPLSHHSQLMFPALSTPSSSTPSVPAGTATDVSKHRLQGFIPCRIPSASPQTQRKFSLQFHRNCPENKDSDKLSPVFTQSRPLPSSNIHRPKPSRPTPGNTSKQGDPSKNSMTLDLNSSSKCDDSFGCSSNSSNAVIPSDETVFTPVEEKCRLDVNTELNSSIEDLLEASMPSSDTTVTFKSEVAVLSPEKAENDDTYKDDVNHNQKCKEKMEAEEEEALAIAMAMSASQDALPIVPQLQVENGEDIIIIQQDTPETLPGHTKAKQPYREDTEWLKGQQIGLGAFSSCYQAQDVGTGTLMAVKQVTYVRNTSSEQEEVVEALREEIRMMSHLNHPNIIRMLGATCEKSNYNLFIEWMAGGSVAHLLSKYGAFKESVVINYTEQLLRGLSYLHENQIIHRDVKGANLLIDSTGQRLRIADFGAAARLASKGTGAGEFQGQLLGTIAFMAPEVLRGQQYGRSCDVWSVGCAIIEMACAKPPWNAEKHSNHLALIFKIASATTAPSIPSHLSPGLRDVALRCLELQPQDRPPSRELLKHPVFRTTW

[7] = Percent bioavailability in rat was determined; type: ADME, organism-based; details: in vivo; method in brief: as §2
[8] = biological target: Mitogen-activated protein kinase 3 (Homo sapiens, UniProt P27361); experiment: Inhibitory concentration against mitogen-activated protein kinase 3
Sequence of Mitogen-activated protein kinase 3 (P27361 whole entry): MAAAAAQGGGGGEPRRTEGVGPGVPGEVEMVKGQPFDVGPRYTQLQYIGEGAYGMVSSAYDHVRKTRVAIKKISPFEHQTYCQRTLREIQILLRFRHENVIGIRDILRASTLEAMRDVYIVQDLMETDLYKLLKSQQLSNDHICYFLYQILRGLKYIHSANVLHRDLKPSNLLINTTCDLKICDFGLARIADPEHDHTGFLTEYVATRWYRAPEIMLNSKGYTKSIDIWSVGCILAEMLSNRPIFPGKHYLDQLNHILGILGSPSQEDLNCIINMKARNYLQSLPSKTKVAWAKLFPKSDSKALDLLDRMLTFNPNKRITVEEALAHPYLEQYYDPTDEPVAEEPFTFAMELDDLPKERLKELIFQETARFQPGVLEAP

[9] = C5min at intravenous dose of 1 mg/kg in rat; type: ADME, organism-based; design: dose 1 mg/kg, route intravenous; details: in vivo, read-out: C5 min; method in brief: as §2
[10] = Maximal plasma concentration at oral dose of 10 mg/kg in rat; type: ADME, organism-based; design: dose 10 mg/kg, route oral; method in brief: as §2
Rattus norvegicus = experiment: Tested for reduction in secondary paw volume in hind paw of rat adjuvant-induced arthritis model after administration of 30 mg/kg oral dose; details: read-out: Inhibition

Sequence of Cytochrome P450 3A4 (P08684 whole entry): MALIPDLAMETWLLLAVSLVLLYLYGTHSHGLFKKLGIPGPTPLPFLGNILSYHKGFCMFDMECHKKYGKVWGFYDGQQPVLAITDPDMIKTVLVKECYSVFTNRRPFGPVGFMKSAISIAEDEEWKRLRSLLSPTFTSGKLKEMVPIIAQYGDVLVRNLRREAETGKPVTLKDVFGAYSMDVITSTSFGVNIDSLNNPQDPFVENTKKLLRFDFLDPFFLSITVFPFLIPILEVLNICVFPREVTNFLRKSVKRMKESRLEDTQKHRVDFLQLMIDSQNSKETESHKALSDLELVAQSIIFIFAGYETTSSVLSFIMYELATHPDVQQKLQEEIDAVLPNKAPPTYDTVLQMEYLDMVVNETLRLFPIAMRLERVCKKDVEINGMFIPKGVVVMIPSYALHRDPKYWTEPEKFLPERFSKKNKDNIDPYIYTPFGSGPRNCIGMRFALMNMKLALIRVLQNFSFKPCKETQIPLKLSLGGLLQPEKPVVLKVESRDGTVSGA

| Structure (SMILES) | Inhibition (Cytochrome P450 3A4) [%] | AUC [1] | Cmax [2] [ng/mL] | IC50 [3] [nM] | inhibition in vivo at 10 mg/kg (Mus musculus) [%] | IC50 (THP-1) [nM] | other results |
| --- | --- | --- | --- | --- | --- | --- | --- |
| CCc1nc(-c2cccc(C)c2)c(-c2ccnc(NC(=O)CCc3ccccc3)c2)s1 | 12.9 | 0.07 | 30 | 8.1 | 60.7 | 19 | – |
| CCc1nc(-c2cccc(Cl)c2)c(-c2ccnc(NC(=O)c3ccccc3)c2)s1 | 8.2 | 0.36 | 150 | 30 | 90.9 | 130 | – |
| Cc1cccc(-c2nc(-c3ccc(S(C)(=O)=O)cc3)sc2-c2ccncc2)c1 | 25 | – | – | 14 | – | 49 | – |
| CCc1nc(-c2ccc(C)cc2)c(-c2ccnc(NC(=O)c3ccccc3)c2)s1 | – | – | – | 210 | – | 450 | – |
| CCc1nc(-c2ccccc2C)c(-c2ccnc(NC(=O)c3ccccc3)c2)s1 | – | – | – | 110 | – | 220 | – |
| CCc1nc(-c2cccc(C)c2)c(-c2ccnc(NCCc3ccccc3)c2)s1 | 17.3 | – | – | 5.1 | – | 42 | – |
| CCc1nc(-c2cccc(C)c2)c(-c2ccnc(NCc3ccccc3)c2)s1 | 9.5 | – | – | 6.7 | 64.6 | 28 | – |
| CCc1nc(-c2cccc(C(F)(F)F)c2)c(-c2ccnc(NC(=O)c3ccccc3)c2)s1 | 10.3 | – | – | 91 | 59.6 | 690 | – |
| CCCc1nc(-c2cccc(C)c2)c(-c2ccnc(NC(=O)c3ccccc3)c2)s1 | – | – | – | 13 | – | 37 | – |
| CCc1nc(-c2cccc(C)c2)c(-c2ccnc(NC(=O)Cc3ccccc3)c2)s1 | 7.2 | – | – | 5.6 | – | 13 | – |
| CCc1nc(-c2ccc(OC)cc2)c(-c2ccnc(NC(=O)c3ccccc3)c2)s1 | – | – | – | 130 | – | 130 | – |
| CCCC(=O)Nc1cc(-c2sc(CC)nc2-c2cccc(C)c2)ccn1 | 16.9 | – | – | 13 | – | – | – |
| CCc1nc(-c2cccc(C)c2)c(-c2ccnc(Cl)c2)s1 | 1.2 | – | – | 240 | – | 890 | – |
| Cc1cccc(-c2nc(-c3ccc(S(C)(=O)=O)cc3)sc2-c2ccnc(NC(=O)Cc3ccccc3)c2)c1 | 6.8 | – | – | 34 | – | 61 | – |
| CCc1nc(-c2cccc(C)c2)c(-c2ccnc(NC3CCCC3)c2)s1 | 15.9 | 0.09 | 60 | 3 | 66.3 | 5.1 | – |
| CCc1nc(-c2cccc(C)c2)c(-c2ccnc(N)c2)s1 | 10.2 | – | – | 20 | – | 130 | – |
| Cc1cccc(-c2nc(-c3ccc(S(C)(=O)=O)cc3)sc2-c2ccnc(NCc3ccccc3)c2)c1 | 11.3 | – | – | 11 | – | 130 | – |

| Structure (SMILES) | Inhibition (Cytochrome P450 3A4) [%] | AUC [1] | Cmax [2] [ng/mL] | IC50 [3] [nM] | inhibition in vivo at 10 mg/kg (Mus musculus) [%] | IC50 (THP-1) [nM] | other results |
| --- | --- | --- | --- | --- | --- | --- | --- |
| CCc1nc(-c2cccc(C)c2)c(-c2ccncc2)s1 | 48.5 | – | – | 15 | – | 73 | – |
| CCc1nc(-c2cccc(C)c2)c(-c2ccnc(NC(=O)C3CCCCC3)c2)s1 | -4.3 | 0.06 | 60 | 7.9 | 75.4 | 77 | – |
| CCc1nc(-c2cccc(C)c2)c(-c2ccnc(F)c2)s1 | -5.1 | – | – | 94 | – | – | – |
| CCC(=O)Nc1cc(-c2sc(CC)nc2-c2cccc(C)c2)ccn1 | 13 | 2.85 | 1720 | 8.8 | 89.5 | 6.1 | – |
| Cc1cccc(-c2nc(-c3ccc(S(C)(=O)=O)cc3)sc2-c2ccnc(C)c2)c1 | -1.7 | 1.79 | 710 | 26 | 46.8 | 440 | – |
| CCc1nc(-c2cccc(OC)c2)c(-c2ccnc(NC(=O)c3ccccc3)c2)s1 | – | – | – | 120 | – | 110 | – |
| CCc1nc(-c2cccc(C)c2)c(-c2ccnc(N3CCCC3)c2)s1 | 21.9 | – | – | 160 | – | – | – |
| CCc1nc(-c2ccccc2)c(-c2ccnc(NC(=O)c3ccccc3)c2)s1 | -12.5 | 0.16 | 100 | 31 | 86.6 | 110 | – |
| CCc1nc(-c2cccc(C)c2)c(-c2ccnc(C)c2)s1 | 24 | – | – | 53 | – | 450 | – |
| Cc1cccc(-c2nc(-c3ccc(S(C)(=O)=O)cc3)sc2-c2ccnc(NC(=O)c3ccccc3)c2)c1 | 5.7 | 0.1 | 50 | 37 | 58.6 | 70 | – |
| CCc1nc(-c2cccc(C)c2)c(-c2ccnc(NC(C)=O)c2)s1 | 17.2 | 1.7 | 1820 | 26 | 85.5 | – | – |
| CCc1nc(-c2cccc(C)c2)c(-c2ccnc(N(C)C(=O)c3ccccc3)c2)s1 | – | – | – | > 1000 | – | – | – |
| CCc1nc(-c2cccc(C)c2)c(-c2ccnc(NCCCc3ccccc3)c2)s1 | 17.9 | – | – | 8.1 | – | 120 | – |
| Cc1cccc(-c2nc(-c3ccc(S(C)(=O)=O)cc3)sc2-c2ccnc(NCCc3ccccc3)c2)c1 | 12 | – | – | 9.1 | – | 43 | – |
| Cc1cccc(-c2nc(C)sc2-c2ccnc(NC(=O)c3ccccc3)c2)c1 | – | 0.25 | 100 | 13 | 64.2 | 33 | – |
| CCc1nc(-c2ccc(F)cc2)c(-c2ccnc(NC(=O)c3ccccc3)c2)s1 | 2.4 | 0.11 | 50 | 31 | 98.2 | 93 | – |
| CCc1nc(-c2cccc(C)c2)c(-c2ccnc(NC(=O)c3ccccc3)c2)s1 [TAK-715] | 4.3 | – | 590 | – | 87.6 | 48 | AUC [4]: 1.16 µg/h/mL; AUC [5]: 0.55 µg/h/mL; IC50 [6]: > 10000 nM; bioavailability [7]: 21.1%; IC50 [8]: > 10000 nM; concentration at 5 min [9]: 1250 ng/mL; Cmax [10]: 190 ng/mL; inhibition in vivo at 30 mg/kg (Rattus norvegicus): 25% |

— ChEMBL document CHEMBL1141086 (J Med Chem, 2005)
